Experimental data taken from ChEMBL document CHEMBL4814064, “Azetidinimines as a novel series of non-covalent broad-spectrum inhibitors of β-lactamases with submicromolar activities against carbapenemases KPC-2 (class A), NDM-1 (class B) and OXA-48 (class D)” (Eur J Med Chem, 2021).

Legend:
[1] = Inhibition of Escherichia coli NTBC121 NDM-1 by UV absorbance analysis
[2] = Inhibition of NDM-1 (unknown origin); set-up: species or system Bacteria
[3] = tested on: Bacteria; assay: Inhibition of OXA-48 (unknown origin) expressed in Escherichia coli BL21 (DE3) at 10 uM incubated for 3 mins by spectrophotometric analysis relative to control
How it was run: (§1)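 OXA-48 at 5.8 nM (His-tagged, expressed in BL21(DE3), purified in K2SO4 buffers) in 100 mM phosphate pH 7 plus 50 mM NaHCO3. Inhibitor preincubated 3 min; substrate 100 µM imipenem; initial velocities at 297 nm, 600 s, 25 °C. Seven inhibitor concentrations in triplicate give IC50, converted to Ki by Cheng–Prusoff; percent inhibition at 10 µM.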

[4] = biological target: Class A carbapenemase KPC-2 (Escherichia coli, UniProt A8DS27); assay: Inhibition of KPC-2 (unknown origin) expressed in Escherichia coli BL21 (DE3) incubated for 3 mins by spectrophotometric analysis; conditions: read-out: Ki
How it was run: (§2)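 Preincubated 3 min with inhibitor in 100 mM phosphate pH 7. Imipenem 100 µM; hydrolysis followed at 297 nm for 600 s at 25 °C. IC50 from seven concentrations in triplicate; Ki by Cheng–Prusoff. Percent inhibition read at 10 µM.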

[5] = tested on: Bacteria; assay: Inhibition of NDM-1 (unknown origin) expressed in Escherichia coli BL21 (DE3) at 10 uM incubated for 3 mins by spectrophotometric analysis relative to control
How it was run: (§3)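 NDM-1 (1 nM, His-tagged, expressed in E. coli BL21(DE3) with 1 mM IPTG for 3 h at 37 °C, purified, kept with 50 µM ZnSO4). Run in 100 mM phosphate pH 7 with 50 µM ZnSO4, 3 min enzyme–inhibitor preincubation, then 100 µM imipenem. Initial rates at 297 nm over 600 s, 25 °C. Triplicate seven-point IC50 converted to Ki (Cheng–Prusoff); percent inhibition at 10 µM.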

[6] = tested on: Escherichia coli; assay: Potentiation of imipenem-induced antibacterial activity against Escherichia coli clinical isolate GUE expressing NDM-1 assessed as imipenem MIC at 100 uM incubated for 18 to 24 hrs by broth microdilution method (reference value: 16 ug/ml); format: functional; conditions: time 18-24 hrs
[7] = biological target: Class A carbapenemase KPC-2 (Escherichia coli) (UniProt A8DS27); assay: Inhibition of KPC-2 (unknown origin) expressed in Escherichia coli BL21 (DE3) at 10 uM incubated for 3 mins by spectrophotometric analysis relative to control; how it was run: as §2
[8] = Inhibition of OXA-48 (unknown origin) expressed in Escherichia coli BL21 (DE3) incubated for 3 mins by spectrophotometric analysis; set-up: species or system Bacteria; conditions: read-out: Ki; how it was run: as §1
[9] = Metabolic stability in mouse liver microsomes at 5 uM after 45 min absence of NADPH by UPLC-MS/MS analysis; format: ADME, Microsome; conditions: read-out: Stabilty
How it was run: (§4)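 Test compound at 5 µM with 0.5 mg/mL pooled male mouse liver microsomes in 0.1 M phosphate pH 7.4 at 37 °C. Reaction started with 1 mM NADPH and sampled at 0–45 min in duplicate; a no-NADPH control was run. Quenched with cold acetonitrile; parent measured by UPLC-MS/MS (MRM). t1/2 from log-linear decay; CLint per mg microsomal protein.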

[10] = tested on: Bacteria; assay: Inhibition of CMY-2 (unknown origin) expressed in Escherichia coli BL21(DE3) at 10 uM
How it was run: (§5)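 Enzymes cloned into pET41b from clinical enterobacterial DNA and expressed in E. coli BL21(DE3) overnight at 22 °C with 0.2 mM IPTG. His-tag affinity then Superdex 75 gel filtration (100 mM phosphate pH 7, 150 mM NaCl); dialysed into 10 mM Tris-HCl pH 7.6, with 50 µM ZnSO4 added for NDM and VIM variants.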

[11] = tested on: Escherichia coli; assay: Potentiation of imipenem-induced antibacterial activity against Escherichia coli clinical isolate GUE expressing NDM-1 assessed as imipenem MIC at 50 uM incubated for 18 to 24 hrs by broth microdilution method (reference value: 16 ug/ml); format: functional; conditions: time 18-24 hrs
[12] = tested on: HCT-116; assay: Cytotoxicity against human HCT-116 cells assessed as reduction in cell viability measured after 72 hrs by MTS assay; format: cell-based; conditions: HCT-116, 72 h
How it was run: (§6)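 Cells grown at 37 °C in 5% CO2: MRC-5 in DMEM and HCT116 in RPMI 1640, each with 10% FCS and 1% glutamine. Seeded at 2.5 × 10³ cells/well, dosed after 24 h, exposed 72 h, then read at 490 nm after 2 h with reagent. IC50 = concentration halving absorbance versus untreated; triplicate.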

[13] = tested on: Bacteria; assay: Inhibition of NDM-4 (unknown origin) expressed in Escherichia coli BL21(DE3) at 10 uM; how it was run: as §5
[14] = tested on: Bacteria; assay: Inhibition of VIM-52 (unknown origin) expressed in Escherichia coli BL21(DE3) at 10 uM; how it was run: as §5
[15] = Metabolic stability in mouse liver microsomes at 5 uM assessed as intrinsic clearance measured per mg protein by UPLC-MS/MS analysis; format: ADME, Microsome; conditions: read-out: CLH; how it was run: as §4
[16] = Inhibition of NDM-1 (unknown origin) expressed in Escherichia coli BL21 (DE3) incubated for 3 mins by spectrophotometric analysis; set-up: species or system Bacteria; conditions: read-out: Ki; how it was run: as §3
[17] = tested on: Escherichia coli; assay: Potentiation of imipenem-induced antibacterial activity against Escherichia coli clinical isolate GUE expressing NDM-1 assessed as imipenem MIC at 20 uM incubated for 18 to 24 hrs by broth microdilution method (reference value: 16 ug/ml); format: functional; conditions: time 18-24 hrs
[18] = tested on: Bacteria; assay: Inhibition of NDM-9 (unknown origin) expressed in Escherichia coli BL21(DE3) at 10 uM; how it was run: as §5
[19] = tested on: MRC5; assay: Cytotoxicity against human MRC-5 cells assessed as reduction in cell viability measured after 72 hrs by MTS assay; format: cell-based; conditions: MRC5, 72 h; how it was run: as §6
[20] = tested on: Bacteria; assay: Inhibition of CTX-M-15 (unknown origin) expressed in Escherichia coli BL21(DE3) at 10 uM; how it was run: as §5
[21] = tested on: Bacteria; assay: Inhibition of VIM-1 (unknown origin) expressed in Escherichia coli BL21(DE3) at 10 uM; how it was run: as §5
[22] = tested on: Bacteria; assay: Inhibition of NDM-7 (unknown origin) expressed in Escherichia coli BL21(DE3) at 10 uM; how it was run: as §5
[23] = Inhibition of NDM-1 (unknown origin) expressed in Escherichia coli BW25113deltabamBdeltatolC mutant using nitrocefin as substrate by colorimetric analysis; set-up: species or system Bacteria
[24] = tested on: Escherichia coli; assay: Potentiation of imipenem-induced antibacterial activity against Escherichia coli clinical isolate GUE expressing NDM-1 assessed as fold change in imipenem MIC at 200 uM incubated for 18 to 24 hrs by broth microdilution method; format: functional; conditions: time 18-24 hrs
[25] = tested on: Escherichia coli; assay: Potentiation of imipenem-induced antibacterial activity against Escherichia coli clinical isolate GUE expressing NDM-1 assessed as fold change in imipenem MIC at 50 uM incubated for 18 to 24 hrs by broth microdilution method; format: functional; conditions: time 18-24 hrs

SMILES | inhibition [3] [%] | Ki [4] [nM] | inhibition [5] [%] | MIC [6] [µg/mL] | inhibition [7] [%] | remaining at 0.75 h, 5 µM [9] [%] | MIC [11] [µg/mL] | microsomal CLint at 5 µM [15] [µL/min/mg] | MIC [17] [µg/mL] | Ki [8] [nM] | IC50 [12] [µM] | Ki [16] [nM] | IC50 [19] [µM] | other results
O=C(O)c1ncsc1NS(=O)(=O)c1cccnc1 |  |  |  |  |  |  |  |  |  |  |  |  |  | IC50 [1]: 2670 nM
CN1CCN(NC(=O)CN2C(=O)/C(=C/c3c(Cl)ccc(Cl)c3Cl)SC2=S)CC1 |  |  |  |  |  |  |  |  |  |  |  |  |  | IC50 [2]: 9.44 µM
Oc1ccc(N2/C(=N/c3ccc(I)cc3)CC2c2ccc(Cl)cc2Cl)cc1 (racemic) | > 50 | 280 | > 50 | 4 | > 50 | 96 | 4 | 13.9 | 8 | 70 | 32.3 | 70 | 19.9 | inhibition [10]: 86%; inhibition [13]: 100%; inhibition [14]: 0%; inhibition [18]: 100%; inhibition [20]: 83%; inhibition [21]: 100%; inhibition [22]: 100%
N[C@H](CN[C@H](CN[C@@H](CC(=O)O)C(=O)O)C(=O)O)C(=O)O |  |  |  |  |  |  |  |  |  |  |  |  |  | IC50 [23]: 4 µM

More lines, main results first:

inhibition [3] [%] | Ki [4] [nM] | inhibition [5] [%] | MIC [6] [µg/mL] | inhibition [7] [%] | remaining at 0.75 h, 5 µM [9] [%] | MIC [11] [µg/mL] | microsomal CLint at 5 µM [15] [µL/min/mg] | MIC [17] [µg/mL] | SMILES | Ki [8] [nM] | IC50 [12] [µM] | Ki [16] [nM] | IC50 [19] [µM] | other results
> 50 | 1890 | > 50 | 16 | > 50 | 83 | 16 | 2 | 16 | COc1ccc(N2/C(=N/c3ccc(I)cc3)CC2c2ccc(Cl)cc2Cl)cc1 (racemic) | 910 | > 100 | 220 | > 100 | fold change (FC) [24]: 2
41 | 3690 | > 50 | 2 | > 50 | 100 | 4 | 7.6 | 16 | Clc1ccc(C2C/C(=N\c3ccc(I)cc3)N2c2ccc(OCc3ccccc3)cc2)c(Cl)c1 (racemic) |  | > 100 | 360 | > 100 | fold change (FC) [25]: 4
